# Measurements: ChEMBL document CHEMBL2157864, “Microwave-assisted synthesis of hydroxyphenyl nitrones with protective action against oxidative stress” (Eur J Med Chem, 2012)
# Active and inactive are the calls of the source. The calls are words filed in the database; no cut-off is given here.
# Columns and labels:
# [1] = Permeability of the compound after 4 hrs by PAMPA assay; format: ADME; conditions: read-out: permeability
# [2] = Antioxidant activity against peroxynitrite assessed as inhibition of alpha-synuclein aggregate formation at 50 uM by Western blot analysis; format: functional
# Method in brief: (§1)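 α-Synuclein (5 μM) exposed to authentic ONOO⁻ (200 μM) with compound (50 μM) or 1% DMSO; 12% SDS-PAGE, western blot with anti-αS and anti-3-nitrotyrosine antibodies; densitometry of anti-nitrotyrosine blots used for dose-response. Reverse-addition ONOO⁻ control included.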
# SH-SY5Y [3] = test: Neuroprotective activity against 6OHDA-induced toxicity in human SH-SY5Y cells assessed as cell viability at 10 uM after 24 hrs by MTT assay (reference value: 75%); format: functional; conditions: read-out: Activity
# [4] = Antioxidant activity against peroxynitrite assessed as inhibition of alpha-synuclein nitration at 50 uM by Western blot analysis; format: functional; method in brief: as §1
# [5] = Antioxidant activity against peroxynitrite assessed as inhibition of alpha-synuclein nitration by Western blot analysis; format: functional; method in brief: as §1
# SH-SY5Y [6] = test: Neuroprotective activity against SIN1-induced toxicity in human SH-SY5Y cells after 24 hrs by MTT assay; format: functional, cell-based
# Method in brief: (§2)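 SH-SY5Y cells pre-incubated 1 h with compound, then challenged with SIN-1 (0.5 mM; ONOO⁻ generation about 9 μM per minute by DHR method) or vehicle; viability by MTT assay. Mean ± SD, three independent experiments.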
# [7] = Antioxidant activity against NO2 radical production by Western blot analysis; format: functional
# SH-SY5Y [8] = test: Cytotoxicity against human SH-SY5Y cells at 10 to 100 uM after 24 hrs by MTT assay; format: cell-based
# Method in brief: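 SH-SY5Y human neuroblastoma cells exposed to compound (10–100 μM) for 24 h; viability by MTT assay.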
# [9] = Antioxidant activity against peroxynitrite radical at 50 uM by mass spectroscopic analysis; format: functional
# Method in brief: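 Compound (50 μM) reacted with 500 μM ONOO⁻ in 50 mM potassium phosphate, pH 7.4, without NaNO₂; reaction products resolved chromatographically and characterised by mass spectrometry.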
# [10] = Antioxidant activity against peroxyl radical production assessed as trolox equivalent by ORAC assay; format: functional
# Method in brief: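 Oxygen radical absorbance capacity assay, fluorescein as fluorescent probe, peroxyl radical scavenging; expressed as μmol Trolox equivalents per μmol compound, mean of n = 3 ± SD.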
# [11] = Antioxidant activity against CO3 radical production by Western blot analysis; format: functional
# [12] = Antioxidant activity against peroxynitrite assessed as inhibition of RNAse nitration by Western blot analysis; format: functional
# Method in brief: (§3)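 RNase A or cytochrome c (5 μM) treated with authentic ONOO⁻ (200 μM) in presence of compound; 12% SDS-PAGE and western blot probed with anti-3-nitrotyrosine antibody.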
# Astrocyte = test: Antiinflammatory activity in rat primary astrocytes assessed as inhibition of LPS-induced nitrite production at 10 uM incubated for 1 hr prior to LPS-challenge measured after 24 hrs by Greiss method; format: functional, cell-based
# Method in brief: (§4)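 Rat primary glial cultures (microglia or astrocytes) pre-incubated 1 h with compound, then 24 h with LPS (10 μg/mL); nitrite in culture medium measured by Griess reaction. Means ± SD of three experiments.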
# [13] = Cytotoxicity against rat primary microglia cells at 10 uM after 24 hrs by MTT assay; format: cell-based
# Method in brief: (§5)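 Rat primary astrocyte or microglia cultures exposed 24 h to compound (10 μM); cytotoxicity assessed in vitro.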
# [14] = Cytotoxicity against rat primary astrocytes at 10 uM after 24 hrs by MTT assay; format: cell-based; conditions: astrocyte; method in brief: as §5
# [15] = Antioxidant activity against OH radical production by Western blot analysis; format: functional
# Microglia = test: Antiinflammatory activity in rat primary microglia cells assessed as inhibition of LPS-induced nitrite production at 10 uM incubated for 1 hr prior to LPS-challenge measured after 24 hrs by Greiss method; format: functional; method in brief: as §4
# [16] = Antioxidant activity against NO2 radical assessed as mono nitreated derivative formation at 50 uM by mass spectroscopic analysis; format: functional
# Method in brief: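 Compound (50 μM) preincubated with excess NaNO₂ (4 mM), converting •OH to •NO₂, then 500 μM ONOO⁻ in 50 mM potassium phosphate, pH 7.4; products analysed by chromatography with mass spectrometry, tracking nitrated-product peak.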
# [17] = Antioxidant activity against peroxynitrite assessed as inhibition of cytochrome c nitration by Western blot analysis; format: functional; method in brief: as §3
# SH-SY5Y [18] = test: Neuroprotective activity against SIN1-induced toxicity in human SH-SY5Y cells assessed as cell viability at 500 uM after 24 hrs by MTT assay relative to control; format: functional; conditions: read-out: Activity; method in brief: as §2
# SH-SY5Y [19] = test: Neuroprotective activity against SIN1-induced toxicity in human SH-SY5Y cells assessed as cell viability at 100 uM after 24 hrs by MTT assay relative to control; format: functional; conditions: read-out: Activity; method in brief: as §2
# SH-SY5Y [20] = test: Neuroprotective activity against SIN1-induced toxicity in human SH-SY5Y cells at 50 to 500 uM after 24 hrs by MTT assay; format: functional, cell-based; method in brief: as §2
Papp at 4 h [1] [×10⁻⁶ cm/s],SMILES,viability at 10 µM (SH-SY5Y [3]) [%],Activity (SH-SY5Y [8]),Activity [10] [equiv],inhibition (Astrocyte),Activity [13],Activity [14],inhibition (Microglia),other results
1.7,CCn1cc(C(=O)O)c(=O)c2cc(F)c(N3CCNCC3)nc21 [ENOXACIN],,,,,,,,
14.4,CNCCCN1c2ccccc2CCc2ccccc21 [DESIPRAMINE],,,,,,,,
0.2,CC(C)(C)/[N+]([O-])=C/c1ccc(O)cc1,100,Non-toxic,3.2,Active,Non-toxic,Non-toxic,Active,inhibition [2]: Active; inhibition [4]: Active; inhibition [5]: Dose-dependent effect; Activity (SH-SY5Y [6]): Dose-dependent effect; Activity [7]: Active; Activity [9]: Active; Activity [11]: Active; inhibition [12]: Active; Activity [15]: Active; Activity [16]: Active; inhibition [17]: Active; viability at 500 µM (SH-SY5Y [18]): 100%; viability at 100 µM (SH-SY5Y [19]): 91%
,CC(C)(C)/[N+]([O-])=C/c1ccccc1,,,0.014,,,,,
37.5,CC(C)(C)/[N+]([O-])=C/c1ccccc1O,100,Non-toxic,2.6,Active,Non-toxic,Non-toxic,Active,Activity (SH-SY5Y [20]): inactive
1.6,CN1C(C(=O)Nc2ccccn2)=C(O)c2ccccc2S1(=O)=O [PIROXICAM],,,,,,,,
10.2,CC(C)(C)c1cc(/C=[N+](\[O-])C(C)(C)C)cc(C(C)(C)C)c1O,100,Non-toxic,2,Active,Non-toxic,Non-toxic,Active,inhibition [2]: Active; inhibition [4]: Active; Activity (SH-SY5Y [20]): inactive; inhibition [12]: Active; inhibition [17]: Active
